In ChEMBL document CHEMBL2429747, “Synthesis and biological evaluation of α-galactosylceramide analogues with heteroaromatic rings and varying positions of a phenyl group in the sphingosine backbone” (J Med Chem, 2013):
The source made the active and inactive calls. The calls are words filed in the database; no cut-off is given here.

Tests used:
Mus musculus [1] = organism: Mus musculus; test: Antiautoimmune disease activity in wild type C57BL/6 mouse experimental autoimmune encephalitis model assessed as reduction in disease pathogenicity at 2 ug, […] as single dose measured up to 30 days; type: functional, organism-based
Method in brief: (§1)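 Wild-type B6 mice received 2D2 TCR-transgenic lymphocytes containing 1 × 10^6 Va3.2+Vβ11+ CD4+ T cells via the tail vein. After 24 h, mice were immunized sc in each flank with 200 μg MOG35−55 in incomplete Freund's adjuvant with 200 μg M. tuberculosis. Pertussis toxin was given ip on day 0 and day 2. A single 2 μg dose was mixed into the antigen emulsion at immunization. EAE clinical score was followed; n = 8/group from two experiments, mean ± SEM.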

Mus musculus [2] = test: In vivo immunomodulatory activity in wild type C57BL/6 mouse assessed as decrease in IFN-gamma level in serum at 2 ug, iv administered as single dose measured after 12 to 24 hrs; type: functional, organism-based
Method in brief: (§2)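 Mice were given a single intravenous injection of 2 μg glycolipid, and serum was collected at set times after injection. Serum cytokines were measured by sandwich ELISA: plates coated with anti-cytokine antibody and blocked with 1% BSA, serum incubated overnight at 4 °C, then biotinylated antibody, streptavidin-HRP and TMB, with absorbance read at 450 nm.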

Mus musculus [3] = test: In vivo immunomodulatory activity in wild type C57BL/6 mouse assessed as IL-4 level in serum at 2 ug, iv administered as single dose measured at >2 hrs; type: functional, organism-based; method in brief: as §2
Mus musculus [4] = organism: Mus musculus; test: Antiautoimmune disease activity in wild type C57BL/6 mouse experimental autoimmune encephalitis model assessed as delay in disease onset at 2 ug, […] as single dose measured up to 30 days; type: functional, organism-based; method in brief: as §1
Mus musculus [5] = test: Immunomodulatory activity in PMA- and ionomycin-stimulated wild type C57BL/6 mouse HMNC cells assessed as inhibition of Th1 differentiation of MOG-specific CD4+ T cells at 2 ug, ip administered as single dose measured 22 days post immunization by brefeldin A staining-based flow cytometric analysis; type: functional, organism-based
Method in brief: (§3)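 At 22 days post-immunization, mice were perfused with cold PBS. Lumbar spinal cord was minced, digested and homogenized, and mononuclear cells were taken from the 30−70% Percoll interface. Cells were restimulated 4 h with PMA 50 ng/mL and ionomycin 1 μg/mL, with brefeldin A 1 μg/mL for the last 2 h. Cells were surface-stained, fixed in 4% PFA, permeabilized with Triton buffer, stained for CD4, IL-17 and IFN-γ, and analyzed by flow cytometry.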

Mus musculus [6] = test: Immunomodulatory activity in PMA- and ionomycin-stimulated wild type C57BL/6 mouse HMNC cells assessed as reduction in IL-17 cytokine in cell culture supernatant at 2 ug, ip administered as single dose measured 22 days post immunization by ELISA relative to vehicle-treated control; type: functional, organism-based
Method in brief: (§4)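 Spinal cord mononuclear cells were isolated at day 22 by Percoll gradient and restimulated 4 h with PMA 50 ng/mL plus ionomycin 1 μg/mL. Supernatant cytokines were measured by sandwich ELISA using capture antibody, biotinylated detection antibody, streptavidin-HRP and TMB. Data are mean ± SD of individual mice, n = 3−4/group.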

Mus musculus [7] = test: In vivo immunomodulatory activity in wild type C57BL/6 mouse assessed as IL-4 level in serum at 2 ug, iv administered as single dose measured at 2 hrs; type: functional, organism-based; method in brief: as §2
Mus musculus [8] = test: Immunomodulatory activity in PMA- and ionomycin-stimulated wild type C57BL/6 mouse HMNC cells assessed as reduction in IFN-gamma cytokine in cell culture supernatant at 2 ug, ip administered as single dose measured 22 days post immunization by ELISA relative to vehicle-treated control; type: functional, organism-based; method in brief: as §4
Mus musculus [9] = test: Immunomodulatory activity in PMA- and ionomycin-stimulated wild type C57BL/6 mouse HMNC cells assessed as inhibition of Th17 differentiation of MOG-specific CD4+ T cells at 2 ug, ip administered as single dose measured 22 days post immunization by brefeldin A staining-based flow cytometric analysis; type: functional, organism-based; method in brief: as §3
HMNC [10] = test: Immunomodulatory activity in wild type C57BL/6 mouse HMNC cells assessed as increase in IL-4 secretion at 25 nM after 72 hrs by ELISA; type: functional, cell-based
Method in brief: (§5)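 Hepatic mononuclear cells from C57BL/6 mice were isolated on Percoll and grown in RPMI-1640 with 10% FBS, L-glutamine and 2-mercaptoethanol. Cells (2 × 10^5) were stimulated 72 h with 25 nM glycolipid. Supernatant cytokines were measured by sandwich ELISA: overnight 4 °C sample incubation, biotinylated antibody, streptavidin-HRP, TMB, A450. Assays were run in triplicate and repeated 2−3 times; mean ± SD.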

HMNC [11] = test: Immunomodulatory activity in wild type C57BL/6 mouse HMNC cells assessed as reduction in IFN-gamma secretion at 25 nM after 72 hrs by ELISA; type: functional, cell-based; method in brief: as §5
HMNC [12] = test: Immunomodulatory activity in wild type C57BL/6 mouse HMNC cells assessed as reduction in IL-17 secretion at 25 nM after 72 hrs by ELISA; type: functional, cell-based; method in brief: as §5
Mus musculus [13] = test: Antiautoimmune disease activity in wild type C57BL/6 mouse experimental autoimmune encephalitis model assessed as reduction in mononuclear cells infiltration into white matter at 2 ug, ip administered as single dose measured on day 18 post immunization by H & E staining-based analysis relative to vehicle-treated control; type: functional, organism-based
Mus musculus [14] = test: In vivo immunomodulatory activity in wild type C57BL/6 mouse assessed as decrease in IL-17 level in serum at 2 ug, iv administered as single dose measured at 12 to 24 hrs; type: functional, organism-based; method in brief: as §2

Compound | Activity (Mus musculus [1]) | Activity (Mus musculus [2]) | Activity (Mus musculus [3]) | Activity (Mus musculus [4]) | Activity (Mus musculus [5]) | Activity (Mus musculus [6]) | Activity (Mus musculus [7]) | Activity (Mus musculus [8]) | Activity (Mus musculus [9]) | Activity (HMNC [10]) | Activity (HMNC [11]) | Activity (HMNC [12]) | Activity (Mus musculus [13]) | Activity (Mus musculus [14])
CCCCCCCCCCCCCCCCCCCCCCCCCC(=O)N[C@@H](CO[C@H]1O[C@H](CO)[C@H](O)[C@H](O)[C@H]1O)[C@H](O)[C@H](O)CCCCCCCCCCCCCC | Active | inactive | inactive | inactive | inactive | inactive | Active | inactive | inactive | – | – | – | – | –
CCCCCCCCCCCCCCCCCCCCCCCCCC(=O)N[C@@H](CO[C@H]1O[C@H](CO)[C@H](O)[C@H](O)[C@H]1O)[C@H](O)[C@H](O)c1cnn(CCCCCc2ccc(CC)cc2)c1 | – | – | – | – | – | – | – | – | – | Active | Active | Active | – | –
CCCCCCCCCCCCCCCCCCCCCCCCCC(=O)N[C@@H](CO[C@H]1O[C@H](CO)[C@H](O)[C@H](O)[C@H]1O)[C@H](O)[C@H](O)c1cnn(CCCCCCc2ccc(C)cc2)c1 | – | – | – | – | – | – | – | – | – | Active | Active | Active | – | –
CCCCCCCCCCCCCCCCCCCCCCCCCC(=O)N[C@@H](CO[C@H]1O[C@H](CO)[C@H](O)[C@H](O)[C@H]1O)[C@H](O)[C@H](O)c1cnn(CCc2ccc(CCCCC)cc2)c1 | – | – | – | – | – | – | – | – | – | inactive | inactive | inactive | – | –
CCCCCCCCCCCCCCCCCCCCCCCCCC(=O)N[C@@H](CO[C@H]1O[C@H](CO)[C@H](O)[C@H](O)[C@H]1O)[C@H](O)[C@H](O)c1cnn(CCCCc2ccc(CCC)cc2)c1 | – | – | – | – | – | – | – | – | – | Active | Active | Active | – | –
CCCCCCCCCCCCCCCCCCCCCCCCCC(=O)N[C@@H](CO[C@H]1O[C@H](CO)[C@H](O)[C@H](O)[C@H]1O)[C@H](O)[C@H](O)c1cnn(CCCCCCCc2ccccc2)c1 | – | – | – | – | – | – | – | – | – | Active | Active | Active | – | –
CCCCCCCCCCCCCCCCCCCCCCCCCC(=O)N[C@@H](CO[C@H]1O[C@H](CO)[C@H](O)[C@H](O)[C@H]1O)[C@H](O)[C@H](O)c1cnn(Cc2ccc(CCCCCC)cc2)c1 | – | – | – | – | – | – | – | – | – | Active | Active | Active | – | –
CCCCCCCCCCCCCCCCCCCCCCCCCC(=O)N[C@@H](CO[C@H]1O[C@H](CO)[C@H](O)[C@H](O)[C@H]1O)[C@H](O)[C@H](O)c1cnn(CCCc2ccc(CCCC)cc2)c1 | Active | inactive | inactive | Active | Active | Active | Active | Active | Active | Active | Active | Active | Active | Active
